Assay results as given in ChEMBL document CHEMBL4257566, “Design, synthesis and structure-based optimization of novel isoxazole-containing benzamide derivatives as FtsZ modulators” (Eur J Med Chem, 2018).
Converted amounts (≈) assume the structure as drawn. The source made the active and inactive calls. The rule behind the calls is not given here.

What was measured:
Staphylococcus aureus [1] = test: Antibacterial activity against Staphylococcus aureus ATCC 25923 after 24 hrs by broth microdilution based CLSI method; assay type: functional; conditions: ATCC 25923, 24 h
Bacillus subtilis [2] = test: Antibacterial activity against Bacillus subtilis ATCC 9372 after 24 hrs by broth microdilution based CLSI method; assay type: functional; conditions: ATCC 9372, 24 h
Bacillus subtilis [3] = test: Potency index, ratio of PC190723 MIC to test compound MIC for antibacterial activity against Bacillus subtilis ATCC 9372 after 24 hrs by broth microdilution based CLSI method
[4] = target: T1, Cell division protein FtsZ (Bacillus subtilis (strain 168)) (UniProt P17865); test: Induction of Bacillus subtilis FtsZ polymerization at 10 ug/ml in presence of GTP by microtiter plate-based light-scattering assay
T1 sequence (whole entry): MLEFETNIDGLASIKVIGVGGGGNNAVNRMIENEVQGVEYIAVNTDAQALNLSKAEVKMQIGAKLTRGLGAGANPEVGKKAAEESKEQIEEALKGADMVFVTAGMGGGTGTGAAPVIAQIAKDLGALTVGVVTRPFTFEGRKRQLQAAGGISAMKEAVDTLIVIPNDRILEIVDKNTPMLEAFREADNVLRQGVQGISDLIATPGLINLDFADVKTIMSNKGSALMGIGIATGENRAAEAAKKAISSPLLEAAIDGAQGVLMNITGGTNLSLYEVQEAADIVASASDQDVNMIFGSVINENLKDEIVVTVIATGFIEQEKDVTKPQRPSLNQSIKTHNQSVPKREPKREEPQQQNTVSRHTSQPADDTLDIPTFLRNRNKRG
Summary of the method: (§1)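 Recombinant purified B. subtilis FtsZ (5 µM) with 1 mM GTP in 50 mM MES, 50 mM KCl, 2 mM magnesium acetate, compound 0–10 µg/mL. Polymerization followed as light scattering (A340) continuously at 25 °C for 30 min. DMSO vehicle and a non-FtsZ control were included.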

Staphylococcus aureus [5] = test: Antibacterial activity against methicillin-resistant Staphylococcus aureus ATCC 43300 after 24 hrs by broth microdilution based CLSI method; assay type: functional; conditions: ATCC 43300, 24 h
HeLa = test: Cytotoxicity in human HeLa cells assessed as reduction in cell viability after 36 hrs by MTT assay; assay type: cell-based
Summary of the method: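 HeLa cells seeded at 10⁴ cells/well and left overnight, then exposed to compound for 36 h. MTT (5 mg/mL solution) added for 4 h at 37 °C, medium replaced by DMSO for 10 min, absorbance read at 570 nm.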

Staphylococcus aureus [6] = test: Antibacterial activity against clinical isolate of penicillin-resistant Staphylococcus aureus after 24 hrs by broth microdilution based CLSI method; assay type: functional
Pseudomonas aeruginosa = test: Antibacterial activity against Pseudomonas aeruginosa ATCC 27853 after 24 hrs by broth microdilution based CLSI method; assay type: functional; conditions: ATCC 27853, 24 h
Bacillus pumilus [7] = test: Antibacterial activity against Bacillus pumilus CMCC63202 after 24 hrs by broth microdilution based CLSI method; assay type: functional; conditions: CMCC63202, 24 h
Escherichia coli = test: Antibacterial activity against Escherichia coli ATCC 25922 after 24 hrs by broth microdilution based CLSI method; assay type: functional; conditions: ATCC 25922, 24 h
[8] = target: T1, Cell division protein FtsZ (Bacillus subtilis (strain 168)); test: Induction of Bacillus subtilis FtsZ polymerization in presence of GTP by microtiter plate-based light-scattering assay; summary of the method: as §1
Staphylococcus aureus [9] = test: Antibacterial activity against methicillin-resistant Staphylococcus aureus ATCC 43300 infected in mouse assessed as reduction of bacterial burden in blood at 30 mg/kg, ip administered 0.1, 3, 6, 9 and 12 hrs postinfection and measured at 24 hrs post last dose; assay type: functional, organism-based
Staphylococcus aureus [10] = test: Bactericidal activity against methicillin-resistant Staphylococcus aureus ATCC 43300 assessed as reduction in viable bacterial count at 1 to 2 times MIC after 12 hrs by time-kill assay; assay type: functional
Summary of the method: (§2)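 Growing culture diluted to about 10⁶ CFU/mL in CAMH broth containing compound, then shaken at 37 °C. At set times, samples were serially diluted tenfold in CAMH broth and three dilutions plated on TSA. CFU/mL counted after 24 h at 37 °C. Detection limit 10³ CFU/mL. Points are the mean of two independent runs, with SD.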

[11] = target: T1, Cell division protein FtsZ (Bacillus subtilis (strain 168)); test: Induction of Bacillus subtilis FtsZ assessed as increase in size of polymer at 10 ug/ml after 20 mins by transmission electron microscopic analysis
Summary of the method: (§3)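 Purified B. subtilis FtsZ incubated with or without compound at room temperature for 20 min in polymerization buffer (50 mM MES, 50 mM KCl, 2 mM magnesium acetate, 1 mM GTP). Samples put on glow-discharged Formvar/carbon copper grids, negatively stained with 1% phosphotungstic acid for 1 min, imaged by TEM at 100 kV.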

Staphylococcus aureus [12] = test: Bactericidal activity against methicillin-resistant Staphylococcus aureus ATCC 43300 assessed as reduction in viable bacterial count at 4 times MIC after 6 hrs by time-kill assay; assay type: functional, organism-based; summary of the method: as §2
Staphylococcus aureus [13] = test: Bactericidal activity against methicillin-resistant Staphylococcus aureus ATCC 43300 incubated for 24 hrs followed by plating onto tryptic soy agar plates and further incubated for 24 hrs by broth microdilution based CLSI method; assay type: functional; conditions: ATCC 43300, 24 h
Summary of the method: (§4)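 MBC taken from the CLSI broth microdilution plates. These held 2-fold serial dilutions from 64 to 0.125 µg/mL in cation-adjusted Mueller-Hinton broth, seeded with log-phase bacteria and incubated aerobically for 24 h at 37 °C. Well aliquots were plated on TSA and colonies counted after 24 h. MBC is the lowest concentration giving a ≥3-log CFU reduction.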

Bacillus pumilus [14] = test: Potency index, ratio of PC190723 MIC to test compound MIC for Bacillus pumilus CMCC63202 after 24 hrs by broth microdilution based CLSI method; assay type: functional
Staphylococcus aureus [15] = test: Bactericidal activity against methicillin-resistant Staphylococcus aureus ATCC 43300 assessed as reduction in viable bacterial count at 0.5 times MIC after 24 hrs by time-kill assay; assay type: functional, organism-based; summary of the method: as §2
Mus musculus [16] = test: Toxicity in mouse infected with methicillin-resistant Staphylococcus aureus ATCC 43300 assessed as mouse death at 30 mg/kg, ip administered 0.1, 3, 6, 9 and 12 hrs postinfection and measured after 1 week; assay type: organism-based; conditions: in vivo, 168 h
Summary of the method: (§5)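 KM mice (about 20 g) infected i.v. with 5.4 × 10⁷ CFU MRSA in 0.1 mL saline. Dosing i.p. in vehicle of 1% DMAC, 30% TEG, 7% HPβCD in water (final), with a vehicle-only group. Deaths recorded for one week after bacterial inoculation.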

[17] = target: T1, Cell division protein FtsZ (Bacillus subtilis (strain 168)); test: Induction of Bacillus subtilis FtsZ assessed as increase in bundling of protofilament at 10 ug/ml after 20 mins by transmission electron microscopic analysis; summary of the method: as §3
Bacillus pumilus [18] = test: Antibacterial activity against Bacillus pumilus CMCC63202 assessed as increase in bacterial cell length at 0.5 times MIC after 18 hrs by phase-contrast optical microscopic analysis; assay type: functional, organism-based
Summary of the method: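 Harvested cells resuspended in PBS, spotted on poly-L-lysine (0.1% w/v) coated slides and cell length examined by phase-contrast microscopy at 40 magnification.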

Staphylococcus aureus [19] = test: Selectivity ratio of MBC for Staphylococcus aureus ATCC 25923 to MIC for Staphylococcus aureus ATCC 25923; assay type: functional
Staphylococcus aureus [20] = test: Bactericidal activity against clinical isolate of penicillin-resistant Staphylococcus aureus incubated for 24 hrs followed by plating onto tryptic soy agar plates and further incubated for 24 hrs by broth microdilution based CLSI method; assay type: functional; summary of the method: as §4
[21] = target: T1, Cell division protein FtsZ (Bacillus subtilis (strain 168)); test: Induction of Bacillus subtilis FtsZ assessed as increase in thickness of polymer size at 10 ug/ml after 20 mins by transmission electron microscopic analysis; summary of the method: as §3
Staphylococcus aureus [22] = test: Bactericidal activity against Staphylococcus aureus ATCC 25923 incubated for 24 hrs followed by plating onto tryptic soy agar plates and further incubated for 24 hrs by broth microdilution based CLSI method; assay type: functional; conditions: ATCC 25923, 24 h
Staphylococcus aureus [23] = test: Selectivity ratio of MBC for methicillin-resistant Staphylococcus aureus ATCC 43300 to MIC for methicillin-resistant Staphylococcus aureus ATCC 43300; assay type: functional
Summary of the method: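 Ratio of MBC to MIC. Both come from the same CLSI broth microdilution run: 2-fold dilutions from 64 to 0.125 µg/mL in CAMH broth, 24 h at 37 °C. MIC is the last well without turbidity. MBC is the lowest concentration giving a ≥3-log CFU drop after plating on TSA for 24 h. Ratio 1–2 is read as bactericidal, ≥8 as bacteriostatic.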

Staphylococcus aureus [24] = test: Antibacterial activity against methicillin-resistant Staphylococcus aureus ATCC 43300 infected in mouse assessed as reduction of bacterial burden in blood at 30 mg/kg, ip administered 0.1, 6 hrs postinfection and measured at 24 hrs post last dose; assay type: functional, organism-based
Mus musculus [25] = test: Toxicity in mouse infected with methicillin-resistant Staphylococcus aureus ATCC 43300 assessed as mouse death at 30 mg/kg, ip administered 0.1, 6 hrs postinfection and measured after 1 week; assay type: organism-based; conditions: in vivo, 168 h; summary of the method: as §5
Staphylococcus aureus [26] = test: Bactericidal activity against methicillin-resistant Staphylococcus aureus ATCC 43300 assessed as reduction in viable bacterial count at 8 ug/ml after 24 hrs by time-kill assay; assay type: functional, organism-based; summary of the method: as §2

| SMILES | MIC (Staphylococcus aureus [1]) [µg/mL] | MIC (Bacillus subtilis [2]) [µg/mL] | Ratio (Bacillus subtilis [3]) | Activity [4] | MIC (Staphylococcus aureus [5]) [µg/mL] | IC50 (HeLa) [µg/mL] | MIC (Staphylococcus aureus [6]) [µg/mL] | MIC (Pseudomonas aeruginosa) [µg/mL] | MIC (Bacillus pumilus [7]) [µg/mL] | MIC (Escherichia coli) [µg/mL] | MBC (Staphylococcus aureus [13]) [µg/mL] | Ratio (Staphylococcus aureus [19]) | MBC (Staphylococcus aureus [20]) [µg/mL] | MBC (Staphylococcus aureus [22]) [µg/mL] | other results |
| --- | --- | --- | --- | --- | --- | --- | --- | --- | --- | --- | --- | --- | --- | --- | --- |
| CC(C)(C)c1ccc(-c2cc(COc3ccc(F)c(C(N)=O)c3F)on2)cc1 | 8 (≈ 20.7 µM) | 0.03 (≈ 0.0776 µM) | >16 | inactive | 4 (≈ 10.4 µM) | > 128 | 8 (≈ 20.7 µM) | > 64 | 0.25 (≈ 0.647 µM) | > 64 |  |  |  |  |  |
| O=C(O)c1cn(C2CC2)c2cc(N3CCNCC3)c(F)cc2c1=O |  |  |  |  |  |  |  |  |  |  |  |  |  |  | Activity [8]: inactive |
| CC(C)(C)c1ccc(-c2cc(COc3ccc(F)c(C(N)=O)c3F)no2)cc1 | 2 (≈ 5.18 µM) | 0.015 (≈ 0.0388 µM) | 32 | Active | 2 (≈ 5.18 µM) | > 128 | 4 (≈ 10.4 µM) | > 64 | 0.03 (≈ 0.0776 µM) | > 64 | 2 (≈ 5.18 µM) | 2 | 8 (≈ 20.7 µM) | 4 (≈ 10.4 µM) | Activity (Staphylococcus aureus [9]): Active; viable count (Staphylococcus aureus [10]): 1000 CFU/mL; Activity [11]: Active; Activity (Staphylococcus aureus [12]): Active; Ratio (Bacillus pumilus [14]): 32; Activity (Staphylococcus aureus [15]): inactive; Activity (Mus musculus [16]): Non-Toxic; Activity [17]: Active; Activity (Bacillus pumilus [18]): Active; Activity [21]: Active; Ratio (Staphylococcus aureus [23]): 1 |
| CC[C@H]1OC(=O)[C@H](C)[C@@H](O[C@H]2C[C@@](C)(OC)[C@@H](O)[C@H](C)O2)[C@H](C)[C@@H](O[C@@H]2O[C@H](C)C[C@H](N(C)C)[C@H]2O)[C@](C)(OC)C[C@@H](C)C(=O)[C@H](C)[C@@H](O)[C@]1(C)O [CLARITHROMYCIN] | 0.125 (≈ 0.167 µM) |  |  |  |  |  |  |  |  |  |  | 32 |  | 4 (≈ 5.35 µM) |  |
| CC(=O)NC[C@H]1CN(c2ccc(N3CCOCC3)c(F)c2)C(=O)O1 [LINEZOLID] |  | 1 (≈ 2.96 µM) |  |  | 1 (≈ 2.96 µM) |  |  | > 64 | 1 (≈ 2.96 µM) | > 64 | 32 (≈ 94.9 µM) |  | 32 (≈ 94.9 µM) | 32 (≈ 94.9 µM) | Activity (Staphylococcus aureus [24]): Active; Activity (Mus musculus [25]): Non-Toxic; Activity (Staphylococcus aureus [26]): Active |
